Consider eight molecules from ChEMBL document CHEMBL1125303, “Truncated, branched, and/or cyclic analogues of neuropeptide Y: importance of the pancreatic peptide fold in the design of specific Y2 receptor ligands” (J Med Chem, 1992).

Positions of bridges follow the written chain, without caps; N, C: chain ends. Non-standard residues stand in square brackets, D forms with d. Residues, ends and D or L forms follow the SMILES beside them. Orn = NCCC[C@H](N)C(=O)O; Dap = NC[C@H](N)C(=O)O Where only a bound is given, the exact number is not on record here.

The target of experiment [1] is T1, Neuropeptide Y receptor type 1 (Homo sapiens, UniProt P25929).
T1 sequence (P25929 whole entry): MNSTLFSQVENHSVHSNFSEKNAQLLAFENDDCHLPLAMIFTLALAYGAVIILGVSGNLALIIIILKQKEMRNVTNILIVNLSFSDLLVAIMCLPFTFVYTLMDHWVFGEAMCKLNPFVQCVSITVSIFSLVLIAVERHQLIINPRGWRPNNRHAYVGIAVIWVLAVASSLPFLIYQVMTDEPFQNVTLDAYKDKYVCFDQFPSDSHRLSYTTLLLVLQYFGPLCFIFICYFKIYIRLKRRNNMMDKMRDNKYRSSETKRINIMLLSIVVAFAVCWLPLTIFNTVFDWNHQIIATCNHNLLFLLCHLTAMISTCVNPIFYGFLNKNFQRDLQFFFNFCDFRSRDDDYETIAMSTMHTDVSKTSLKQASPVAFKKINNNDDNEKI
Description: Displacement of l25I-PYY from Neuropeptide Y receptor type 1 of human neuroblastoma SK-N-MC cells. It is filed as cell-based. In short, it runs like this: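 Intact SK-N-MC cells (Y1) were grown in MEM with 10% FCS, then plated at 10⁶ cells/well on poly(Lys-Ala)-coated wells and used after 2 days. Cells were washed cold, lysed and gamma-counted. Triplicates; Kd fitted with LIGAND.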

Experiment [2] has as its target T2, Neuropeptide Y receptor type 2 (Homo sapiens, UniProt P49146).
T2 sequence (P49146 whole entry): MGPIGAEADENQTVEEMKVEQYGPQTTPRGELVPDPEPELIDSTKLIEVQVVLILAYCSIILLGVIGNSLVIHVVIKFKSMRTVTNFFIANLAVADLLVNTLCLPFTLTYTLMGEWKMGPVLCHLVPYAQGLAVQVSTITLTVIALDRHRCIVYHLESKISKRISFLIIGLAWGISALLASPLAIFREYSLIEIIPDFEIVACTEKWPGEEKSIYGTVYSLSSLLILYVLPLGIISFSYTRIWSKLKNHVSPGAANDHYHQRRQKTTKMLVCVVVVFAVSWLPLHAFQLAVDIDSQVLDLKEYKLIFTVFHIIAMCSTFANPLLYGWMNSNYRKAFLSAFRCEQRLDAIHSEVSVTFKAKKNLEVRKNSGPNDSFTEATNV
In words: Displacement of l25I-PYY from Neuropeptide Y receptor type 2 of human neuroblastoma SK-N-BE cells. It is filed as cell-based. The essentials: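 Intact SK-N-BE(2) cells (Y2) were grown in DME:F12 with 10% FCS, then plated at 10⁶ cells/well on poly(Lys-Ala)-coated wells and used after 1 day. Cells were washed cold, lysed and gamma-counted. Triplicates; Kd fitted with LIGAND.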

In the case of `CC[C@H](C)[C@H](NC(=O)[C@H](Cc1ccc(O)cc1)NC(=O)[C@H](Cc1cnc[nH]1)NC(=O)[C@H](CCCNC(=N)N)NC(=O)[C@H](CC(C)C)NC(=O)[C@H](C)NC(=O)[C@H](CO)NC(=O)[C@H](Cc1ccc(O)cc1)NC(=O)[C@H](Cc1ccc(O)cc1)NC(=O)[C@H](CCCNC(=N)N)NC(=O)[C@H](C)N)C(=O)N[C@@H](CC(N)=O)C(=O)N[C@H]1CCCNC(=O)CC[C@@H](C(=O)N[C@@H](CCCNC(=N)N)C(=O)N[C@@H](Cc2ccc(O)cc2)C(N)=O)NC(=O)[C@H](CCCNC(=N)N)NC(=O)[C@H]([C@@H](C)O)NC(=O)[C@H]([C@@H](C)CC)NC1=O` (H-ARYYSALRHYIN[Orn]ITRERY-NH2; lactam 13-17), the figures for the Kd in experiment [1] (sk-n-mc) and in experiment [2] (sk-n-be) were over 1000 nM and 950 nM, respectively.

For the molecule `CC[C@H](C)[C@H](NC(=O)[C@H](Cc1ccc(O)cc1)NC(=O)[C@H](Cc1c[nH]cn1)NC(=O)[C@H](CCCN=C(N)N)NC(=O)[C@H](CC(C)C)NC(=O)[C@H](C)NC(=O)[C@H](CO)NC(=O)[C@H](Cc1ccc(O)cc1)NC(=O)[C@H](Cc1ccc(O)cc1)NC(=O)[C@H](CCCN=C(N)N)NC(=O)[C@H](C)N)C(=O)N[C@@H](CC(N)=O)C(=O)N[C@H]1CCCCNC(=O)CC[C@@H](C(=O)N[C@@H](CCCN=C(N)N)C(=O)N[C@@H](Cc2ccc(O)cc2)C(N)=O)NC(=O)[C@H](CCCN=C(N)N)NC(=O)[C@H]([C@@H](C)O)NC(=O)[C@H]([C@@H](C)CC)NC1=O` (H-ARYYSALRHYINKITRERY-NH2; lactam 13-17), the Kd is over 1000 nM in experiment [1] (sk-n-mc) and 360 nM in experiment [2] (sk-n-be).

On to `CC[C@H](C)[C@@H]1NC(=O)[C@H](Cc2ccc(O)cc2)NC(=O)[C@H](Cc2c[nH]cn2)NC(=O)[C@H](CCCNC(=N)N)NC(=O)[C@H](CC(C)C)NC(=O)[C@@H](C)NC(=O)[C@@H]2CCCN2C(=O)[C@H](CCCCN)NC(=O)[C@H](CO)NC(=O)[C@@H](NC(=O)[C@@H](N)Cc2ccc(O)cc2)CCC(=O)NC[C@H](C(=O)N[C@H](C(=O)N[C@H](C(=O)N[C@@H](CCCNC(=N)N)C(=O)N[C@@H](CCC(N)=O)C(=O)N[C@@H](CCCNC(=N)N)C(=O)N[C@@H](Cc2ccc(O)cc2)C(N)=O)[C@@H](C)O)[C@@H](C)CC)NC(=O)[C@H](CC(N)=O)NC1=O`, for which the Kd in experiment [1] (sk-n-mc) was over 1000 nM.

In the case of `CC[C@H](C)[C@H](NC(=O)[C@H](CC(C)C)NC(=O)[C@H](CC(N)=O)NC(=O)[C@@H](NC(=O)[C@H]1CNC(=O)CC[C@H](NC(=O)[C@@H](N)Cc2ccc(O)cc2)C(=O)N[C@@H](CO)C(=O)N[C@@H](CCCCN)C(=O)N2CCC[C@H]2C(=O)N[C@H](C)C(=O)N[C@@H](CC(C)C)C(=O)N[C@@H](CCCNC(=N)N)C(=O)N[C@@H](Cc2cnc[nH]2)C(=O)N1)[C@@H](C)CC)C(=O)N[C@H](C(=O)N[C@@H](CCCNC(=N)N)C(=O)N[C@@H](CCC(N)=O)C(=O)N[C@@H](CCCNC(=N)N)C(=O)N[C@@H](Cc1ccc(O)cc1)C(N)=O)[C@@H](C)O`, the Kd in experiment [1] (sk-n-mc) is over 1000 nM; in experiment [2] (sk-n-be), 3.6 nM.

On to `CC[C@H](C)[C@H](NC(=O)[C@H](Cc1ccc(O)cc1)NC(=O)[C@H](Cc1c[nH]cn1)NC(=O)[C@H](CCCNC(=N)N)NC(=O)[C@H](CC(C)C)NC(=O)[C@H](C)NC(=O)[C@H](CO)NC(=O)[C@H](Cc1ccc(O)cc1)NC(=O)[C@H](Cc1ccc(O)cc1)NC(=O)[C@H](CCCNC(=N)N)NC(=O)[C@H](C)N)C(=O)N[C@@H](CC(N)=O)C(=O)N[C@@H](CC(C)C)C(=O)N[C@H](C(=O)N[C@H](C(=O)N[C@H]1CCCCNC(=O)CC[C@@H](C(N)=O)NC(=O)[C@H](CCCNC(=N)N)NC(=O)[C@H](CCC(N)=O)NC1=O)[C@@H](C)O)[C@@H](C)CC` (H-ARYYSALRHYINLITKQRE-NH2; lactam 16-19), for which, in experiment [1], the Kd is over 1000 nM.

Consider `CC[C@H](C)[C@H](NC(=O)[C@H](Cc1ccc(O)cc1)NC(=O)[C@H](Cc1cnc[nH]1)NC(=O)[C@H](CCCNC(=N)N)NC(=O)[C@H](CC(C)C)NC(=O)[C@H](C)NC(=O)[C@H](CO)NC(=O)[C@H](Cc1ccc(O)cc1)NC(=O)[C@H](Cc1ccc(O)cc1)NC(=O)[C@H](CCCNC(=N)N)NC(=O)[C@H](C)N)C(=O)N[C@@H](CC(N)=O)C(=O)N[C@H]1CNC(=O)CC[C@@H](C(=O)N[C@@H](CCCNC(=N)N)C(=O)N[C@@H](Cc2ccc(O)cc2)C(N)=O)NC(=O)[C@H](CCCNC(=N)N)NC(=O)[C@H]([C@@H](C)O)NC(=O)[C@H]([C@@H](C)CC)NC1=O` (H-ARYYSALRHYIN[Dap]ITRERY-NH2; lactam 13-17), for which the Kd was over 1000 nM in experiment [1] (sk-n-mc) and 590 nM in experiment [2] (sk-n-be).

Turning to `CC[C@H](C)[C@@H]1NC(=O)[C@H](Cc2ccc(O)cc2)NC(=O)[C@@H](C)NC(=O)[C@@H]2CCCN2C(=O)[C@@H](N)CCC(=O)NC[C@H](C(=O)N[C@H](C(=O)N[C@H](C(=O)N[C@@H](CCCNC(=N)N)C(=O)N[C@@H](CCC(N)=O)C(=O)N[C@@H](CCCNC(=N)N)C(=O)N[C@@H](Cc2ccc(O)cc2)C(N)=O)[C@@H](C)O)[C@@H](C)CC)NC(=O)[C@H](CC(N)=O)NC1=O`, the Kd in experiment [1] and in experiment [2] was over 1000 nM in each case.

With `CC[C@H](C)[C@H](NC(=O)[C@H](Cc1ccc(O)cc1)NC(=O)[C@@H](C)NC(=O)[C@@H]1CCCN1C(=O)[C@@H](N)Cc1ccc(O)cc1)C(=O)N[C@@H](CC(N)=O)C(=O)N[C@@H](CC(C)C)C(=O)N[C@H](C(=O)N[C@H](C(=O)N[C@@H](CCCN=C(N)N)C(=O)N[C@@H](CCC(N)=O)C(=O)N[C@@H](CCCN=C(N)N)C(=O)N[C@@H](Cc1ccc(O)cc1)C(N)=O)[C@@H](C)O)[C@@H](C)CC`, in experiment [2] (sk-n-be), the affinity, expressed as Kd, was 120 nM.

In general, Kd refers to the free concentration of one partner at which half of the binding sites on the other are occupied at equilibrium, for simple one-to-one binding. A low value points to higher affinity.
